Experimental data from ChEMBL document CHEMBL1944538, “Synthetic peptides derived from the sequence of a lasso peptide microcin J25 show antibacterial activity” (Bioorg Med Chem, 2012).
Activity calls are given as the source filed them. The rule behind the calls is not given here. Positions of bridges follow the written chain, without caps; N, C: chain ends. Residues, ends and D or L forms follow the SMILES beside them.

Key:
Enterococcus faecalis = test: Antibacterial activity against Enterococcus faecalis ATCC 19433; format: functional, organism-based
Staphylococcus aureus = test: Antibacterial activity against Staphylococcus aureus ATCC 6538; format: functional, organism-based
Escherichia coli [1] = test: Antibacterial activity against Escherichia coli MC4100 up to 250 uM after 24 hrs by liquid growth inhibition assay; format: functional, organism-based
Method in brief: (§1)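 Liquid broth microdilution in LB. Peptide stocks were made in 20% methanol/water (1 or 2.5 mM), then serially doubled in water to final 0.01–100 or 0.5–250 µM. Inoculum was diluted to OD620 0.02–0.05. Plates ran 24 h at 37 °C and were read at OD620. MIC was the lowest concentration giving 100% growth inhibition (0.05 AU). Triplicate wells, three repeat experiments.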

Escherichia coli [2] = test: Antibacterial activity against Escherichia coli DH5alpha up to 250 uM after 24 hrs by liquid growth inhibition assay; format: functional, organism-based; conditions: DH5[alpha]; method in brief: as §1
[3] = system: Salmonella enterica subsp. enterica serovar Choleraesuis; test: Antibacterial activity against Salmonella choleraesuis ATCC 10708 up to 250 uM after 24 hrs by liquid growth inhibition assay; format: functional
Salmonella paratyphi = test: Antibacterial activity against Salmonella paratyphi up to 250 uM after 24 hrs by liquid growth inhibition assay; format: functional, organism-based; conditions: Salmonella enterica subsp. enterica serovar Paratyphi A
[4] = system: Salmonella enterica subsp. enterica serovar Montevideo; test: Antibacterial activity against Salmonella montevideo 20 up to 250 uM after 24 hrs by liquid growth inhibition assay; format: functional; method in brief: as §1
[5] = system: Salmonella enterica subsp. enterica serovar Heidelberg; test: Antibacterial activity against Salmonella heidelberg ATCC 8326 up to 250 uM after 24 hrs by liquid growth inhibition assay; format: functional; method in brief: as §1
Salmonella typhimurium [6] = test: Antibacterial activity against Salmonella Typhimurium ATCC 13311 up to 250 uM after 24 hrs by liquid growth inhibition assay; format: functional, organism-based; conditions: Salmonella enterica subsp. enterica serovar Typhimurium; method in brief: as §1
Salmonella typhimurium [7] = test: Antibacterial activity against Salmonella Typhimurium AFLB 25 up to 250 uM after 24 hrs by liquid growth inhibition assay; format: functional, organism-based; conditions: Salmonella enterica subsp. enterica serovar Typhimurium; method in brief: as §1
Salmonella enteritidis [8] = test: Antibacterial activity against Salmonella enteritidis AFLB 81 up to 250 uM after 24 hrs by liquid growth inhibition assay; format: functional, organism-based; conditions: Salmonella enterica subsp. enterica serovar Enteritidis; method in brief: as §1
Salmonella enteritidis [9] = test: Antibacterial activity against Salmonella enteritidis AFLB 41 up to 250 uM after 24 hrs by liquid growth inhibition assay; format: functional, organism-based; conditions: Salmonella enterica subsp. enterica serovar Enteritidis; method in brief: as §1
Salmonella enteritidis [10] = test: Antibacterial activity against Salmonella enteritidis AFLB 11 up to 250 uM after 24 hrs by liquid growth inhibition assay; format: functional, organism-based; conditions: Salmonella enterica subsp. enterica serovar Enteritidis; method in brief: as §1
Salmonella enteritidis [11] = test: Antibacterial activity against Salmonella enteritidis ATCC 13076 up to 250 uM after 24 hrs by liquid growth inhibition assay; format: functional, organism-based; conditions: Salmonella enterica subsp. enterica serovar Enteritidis; method in brief: as §1
Salmonella enteritidis [12] = test: Antibacterial activity against Salmonella enteritidis PT8 up to 250 uM after 24 hrs by liquid growth inhibition assay; format: functional, organism-based; conditions: Salmonella enterica subsp. enterica serovar Enteritidis; method in brief: as §1
[13] = system: Salmonella enterica subsp. enterica serovar Newport; test: Antibacterial activity against Salmonella newport clinical isolate up to 250 uM after 24 hrs by liquid growth inhibition assay; format: functional; method in brief: as §1
[14] = Cytotoxicity against human MDA-MB-435 cells assessed as cell viability at 0.3 to 100 uM after 24 hrs by MTT assay; format: cell-based; conditions: read-out: Activity
Method in brief: (§2)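 MTT assay. MDA-MB-435 cells were kept in RPMI 1640 and MCF7 cells in DMEM, both with 10% FBS, penicillin and streptomycin, at 37 °C and 5% CO2. Cells were seeded at 1×10^4/well and grown 24 h. Samples came from 1 mM stocks in 10% DMSO/water, twofold diluted to 0.3125–100 µM, and applied for 24 h. MTT (5 mg/mL) was added for 3.5 h, then DMSO solubilization and A570. Viability is relative to untreated cells; triplicate, mean.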

[15] = Cytotoxicity against human MCF7 cells assessed as cell viability at 0.3 to 100 uM after 24 hrs by MTT assay; format: cell-based; conditions: read-out: Activity; method in brief: as §2

Structure (SMILES)	Activity (Enterococcus faecalis)	Activity (Staphylococcus aureus)	Activity (Escherichia coli [1])	Activity (Escherichia coli [2])	Activity [3]	Activity (Salmonella paratyphi)	Activity [4]	Activity [5]	Activity (Salmonella typhimurium [6])	Activity (Salmonella typhimurium [7])	Activity (Salmonella enteritidis [8])	Activity (Salmonella enteritidis [9])	Activity (Salmonella enteritidis [10])	Activity (Salmonella enteritidis [11])	Activity (Salmonella enteritidis [12])	Activity [13]	viability at 24 h, up to 100 µM [14] [%]	viability at 24 h, up to 100 µM [15] [%]
CC[C@H](C)[C@H](NC(=O)[C@@H]1CCCN1C(=O)CNC(=O)CNC(=O)[C@H](CCCNC(=N)N)NC(=O)CNC(=O)[C@@H](NC(=O)[C@H](Cc1ccccc1)NC(=O)[C@H](Cc1ccc(O)cc1)NC(=O)[C@@H]1CSSC[C@H](N)C(=O)NCC(=O)N[C@@H](C)C(=O)N[C@@H](Cc2ccccc2)C(=O)N[C@@H](Cc2cnc[nH]2)C(=O)N[C@@H](C(C)C)C(=O)N2CCC[C@H]2C(=O)N1)C(C)C)C(=O)N[C@@H](CO)C(=O)N[C@@H](Cc1ccccc1)C(=O)O (H-CGAFHVPCYFVGRGGPISF-OH; disulfide 1-8)	inactive	inactive	inactive	inactive	inactive	inactive	inactive	inactive	inactive	inactive	inactive	inactive	inactive	inactive	inactive	inactive	> 90	> 90
CC[C@H](C)[C@H](NC(=O)CNC(=O)[C@@H](NC(=O)[C@H](Cc1ccccc1)NC(=O)[C@H](Cc1ccc(O)cc1)NC(=O)[C@@H]1CSSC[C@H](N)C(=O)NCC(=O)N[C@@H](C)C(=O)NCC(=O)N[C@@H](CCCCN)C(=O)N[C@@H](C(C)C)C(=O)N2CCC[C@H]2C(=O)N1)C(C)C)C(=O)NCC(=O)N[C@H](C(=O)N1CCC[C@H]1C(=O)N[C@H](C(=O)N[C@@H](CO)C(=O)N[C@@H](Cc1ccccc1)C(=O)N[C@@H](CCC(=O)O)C(=O)NCC(=O)O)[C@@H](C)CC)[C@@H](C)O (H-CGAGKVPCYFVGIGTPISFEG-OH; disulfide 1-8)	inactive	inactive	inactive	inactive	inactive	inactive	inactive	inactive	inactive	inactive	inactive	inactive	inactive	inactive	inactive	inactive	75	75
CC[C@H](C)[C@H](NC(=O)CNC(=O)[C@@H](NC(=O)[C@H](Cc1ccccc1)NC(=O)[C@H](Cc1ccc(O)cc1)NC(=O)[C@@H]1CSSC[C@H](N)C(=O)NCC(=O)N[C@@H](C)C(=O)N[C@@H](CCCCN)C(=O)N[C@@H](Cc2cnc[nH]2)C(=O)N[C@@H](C(C)C)C(=O)N2CCC[C@H]2C(=O)N1)C(C)C)C(=O)NCC(=O)N[C@H](C(=O)N1CCC[C@H]1C(=O)N[C@H](C(=O)N[C@@H](CO)C(=O)N[C@@H](Cc1ccccc1)C(=O)N[C@@H](CCC(=O)O)C(=O)O)[C@@H](C)CC)[C@@H](C)O (H-CGAKHVPCYFVGIGTPISFE-OH; disulfide 1-8)	inactive	inactive	inactive	inactive	inactive	inactive	inactive	inactive	inactive	inactive	inactive	inactive	inactive	inactive	inactive	inactive	–	75
